Test results published in ChEMBL document CHEMBL2331331 (J Med Chem, 2013).

Assays:
[1] = molecular target: Vascular endothelial growth factor receptor 2 (Danio rerio, UniProt Q5GIT4); assay: Inhibition of VEGFR2 in transgenic zebrafish embryo assessed as inhibition of intersegmental vessels formation measured 33 hrs post fertilization by fluorescence microscopic analysis
Method in brief: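 FLK-1:EGFP transgenic zebrafish embryos, 10 per well, exposed at 28.5 °C from 15 to 31 hpf to compound in fish water at 1.25, 2.5 or 5 μM (diluted from a 10 mmol/L DMSO stock); 0.3% DMSO as vehicle control. Embryos were imaged at 33 hpf, and ISVs above the yolk extension were scored for length. n = 11, mean ± SD, ANOVA.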

[2] = system: HeLa; assay: Cytotoxicity against human HeLa cells assessed as growth inhibition after 72 hrs by MTT assay; type: functional, cell-based
Method in brief: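 MTT viability assay with serial inhibitor dilutions for 72 h at 37 °C, then MTT for 2–4 h and OD read at 570 nm. Leukemia lines were seeded at (1–4) × 10⁴ cells/well and lysed with 20% acidified SDS. Adherent lines were seeded at (2–5) × 10³ cells/well, dosed after 24 h and dissolved in DMSO. Triplicate; mean ± SD.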

[3] = molecular target: Receptor-type tyrosine-protein kinase FLT3 (Homo sapiens, UniProt P36888, ITD); assay: Binding affinity to FLT3-ITD mutant (unknown origin)
[4] = molecular target: Vascular endothelial growth factor receptor 2 (Homo sapiens, UniProt P35968); assay: Inhibition of VEGFR2 (unknown origin)
[5] = molecular target: T1, Receptor-type tyrosine-protein kinase FLT3 (Homo sapiens, UniProt P36888); assay: Inhibition of FLT3 (unknown origin)
T1 sequence (P36888 whole entry): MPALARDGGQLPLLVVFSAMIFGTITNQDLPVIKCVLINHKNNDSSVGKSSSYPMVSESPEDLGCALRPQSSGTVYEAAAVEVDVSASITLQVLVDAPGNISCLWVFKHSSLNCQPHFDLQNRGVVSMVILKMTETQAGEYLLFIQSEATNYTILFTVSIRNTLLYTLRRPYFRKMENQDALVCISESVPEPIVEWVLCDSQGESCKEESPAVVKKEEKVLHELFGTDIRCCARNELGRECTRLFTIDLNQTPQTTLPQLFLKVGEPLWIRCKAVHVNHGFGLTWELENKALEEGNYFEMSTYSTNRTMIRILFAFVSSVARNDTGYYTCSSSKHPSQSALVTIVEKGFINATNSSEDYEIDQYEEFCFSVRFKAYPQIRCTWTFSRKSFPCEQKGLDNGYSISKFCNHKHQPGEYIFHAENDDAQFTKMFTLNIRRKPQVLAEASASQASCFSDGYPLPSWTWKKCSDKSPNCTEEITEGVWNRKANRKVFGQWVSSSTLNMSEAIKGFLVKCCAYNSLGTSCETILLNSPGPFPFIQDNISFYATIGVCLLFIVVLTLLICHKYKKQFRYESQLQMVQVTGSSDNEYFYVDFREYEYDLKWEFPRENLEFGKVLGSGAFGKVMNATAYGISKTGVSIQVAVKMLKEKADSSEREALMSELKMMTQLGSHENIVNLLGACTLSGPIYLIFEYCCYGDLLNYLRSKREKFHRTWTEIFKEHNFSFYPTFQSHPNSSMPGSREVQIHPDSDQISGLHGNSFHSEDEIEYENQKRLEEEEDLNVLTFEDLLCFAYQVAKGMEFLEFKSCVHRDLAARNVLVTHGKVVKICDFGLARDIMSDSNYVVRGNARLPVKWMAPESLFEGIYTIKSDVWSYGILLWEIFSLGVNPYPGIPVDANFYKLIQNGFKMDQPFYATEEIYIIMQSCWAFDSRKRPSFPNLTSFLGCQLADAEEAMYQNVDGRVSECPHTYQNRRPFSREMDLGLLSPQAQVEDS

Vascular endothelial growth factor receptor 2 (Danio rerio, UniProt Q5GIT4), sequence (Q5GIT4 whole entry): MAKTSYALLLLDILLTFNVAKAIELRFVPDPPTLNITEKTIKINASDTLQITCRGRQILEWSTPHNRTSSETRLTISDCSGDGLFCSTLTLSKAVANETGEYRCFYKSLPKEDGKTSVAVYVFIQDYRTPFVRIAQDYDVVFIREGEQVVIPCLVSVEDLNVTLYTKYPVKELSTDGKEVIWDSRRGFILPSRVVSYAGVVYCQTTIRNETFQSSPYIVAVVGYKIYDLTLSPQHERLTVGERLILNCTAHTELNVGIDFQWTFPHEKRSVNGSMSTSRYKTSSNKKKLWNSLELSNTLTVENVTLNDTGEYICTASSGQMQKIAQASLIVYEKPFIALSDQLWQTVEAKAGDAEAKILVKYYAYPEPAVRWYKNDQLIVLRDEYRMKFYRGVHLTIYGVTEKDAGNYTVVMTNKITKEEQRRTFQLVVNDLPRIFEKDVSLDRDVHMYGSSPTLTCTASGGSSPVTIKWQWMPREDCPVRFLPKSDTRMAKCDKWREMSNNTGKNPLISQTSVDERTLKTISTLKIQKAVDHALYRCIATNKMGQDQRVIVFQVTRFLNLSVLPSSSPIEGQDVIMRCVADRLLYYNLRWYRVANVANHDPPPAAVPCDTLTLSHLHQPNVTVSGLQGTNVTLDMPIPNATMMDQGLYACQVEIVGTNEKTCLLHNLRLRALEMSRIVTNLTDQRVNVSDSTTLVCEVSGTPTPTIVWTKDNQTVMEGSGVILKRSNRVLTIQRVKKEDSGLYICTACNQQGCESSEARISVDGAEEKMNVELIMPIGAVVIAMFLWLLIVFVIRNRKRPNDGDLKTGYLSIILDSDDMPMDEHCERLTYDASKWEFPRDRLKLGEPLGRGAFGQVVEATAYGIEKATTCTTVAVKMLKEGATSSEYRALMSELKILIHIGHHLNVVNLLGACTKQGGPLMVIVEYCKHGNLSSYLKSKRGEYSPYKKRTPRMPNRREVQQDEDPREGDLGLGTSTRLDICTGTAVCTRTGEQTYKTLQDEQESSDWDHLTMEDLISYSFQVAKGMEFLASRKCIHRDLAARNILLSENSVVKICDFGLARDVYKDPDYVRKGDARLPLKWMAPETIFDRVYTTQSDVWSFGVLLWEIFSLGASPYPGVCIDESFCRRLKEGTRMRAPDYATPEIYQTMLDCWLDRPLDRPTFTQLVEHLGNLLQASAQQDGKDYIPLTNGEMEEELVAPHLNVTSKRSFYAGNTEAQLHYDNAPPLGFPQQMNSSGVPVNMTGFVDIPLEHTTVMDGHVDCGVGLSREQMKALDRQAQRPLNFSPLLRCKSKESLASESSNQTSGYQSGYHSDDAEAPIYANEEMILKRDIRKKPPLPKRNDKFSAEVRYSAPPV
Vascular endothelial growth factor receptor 2 (Homo sapiens, UniProt P35968), sequence (P35968 whole entry): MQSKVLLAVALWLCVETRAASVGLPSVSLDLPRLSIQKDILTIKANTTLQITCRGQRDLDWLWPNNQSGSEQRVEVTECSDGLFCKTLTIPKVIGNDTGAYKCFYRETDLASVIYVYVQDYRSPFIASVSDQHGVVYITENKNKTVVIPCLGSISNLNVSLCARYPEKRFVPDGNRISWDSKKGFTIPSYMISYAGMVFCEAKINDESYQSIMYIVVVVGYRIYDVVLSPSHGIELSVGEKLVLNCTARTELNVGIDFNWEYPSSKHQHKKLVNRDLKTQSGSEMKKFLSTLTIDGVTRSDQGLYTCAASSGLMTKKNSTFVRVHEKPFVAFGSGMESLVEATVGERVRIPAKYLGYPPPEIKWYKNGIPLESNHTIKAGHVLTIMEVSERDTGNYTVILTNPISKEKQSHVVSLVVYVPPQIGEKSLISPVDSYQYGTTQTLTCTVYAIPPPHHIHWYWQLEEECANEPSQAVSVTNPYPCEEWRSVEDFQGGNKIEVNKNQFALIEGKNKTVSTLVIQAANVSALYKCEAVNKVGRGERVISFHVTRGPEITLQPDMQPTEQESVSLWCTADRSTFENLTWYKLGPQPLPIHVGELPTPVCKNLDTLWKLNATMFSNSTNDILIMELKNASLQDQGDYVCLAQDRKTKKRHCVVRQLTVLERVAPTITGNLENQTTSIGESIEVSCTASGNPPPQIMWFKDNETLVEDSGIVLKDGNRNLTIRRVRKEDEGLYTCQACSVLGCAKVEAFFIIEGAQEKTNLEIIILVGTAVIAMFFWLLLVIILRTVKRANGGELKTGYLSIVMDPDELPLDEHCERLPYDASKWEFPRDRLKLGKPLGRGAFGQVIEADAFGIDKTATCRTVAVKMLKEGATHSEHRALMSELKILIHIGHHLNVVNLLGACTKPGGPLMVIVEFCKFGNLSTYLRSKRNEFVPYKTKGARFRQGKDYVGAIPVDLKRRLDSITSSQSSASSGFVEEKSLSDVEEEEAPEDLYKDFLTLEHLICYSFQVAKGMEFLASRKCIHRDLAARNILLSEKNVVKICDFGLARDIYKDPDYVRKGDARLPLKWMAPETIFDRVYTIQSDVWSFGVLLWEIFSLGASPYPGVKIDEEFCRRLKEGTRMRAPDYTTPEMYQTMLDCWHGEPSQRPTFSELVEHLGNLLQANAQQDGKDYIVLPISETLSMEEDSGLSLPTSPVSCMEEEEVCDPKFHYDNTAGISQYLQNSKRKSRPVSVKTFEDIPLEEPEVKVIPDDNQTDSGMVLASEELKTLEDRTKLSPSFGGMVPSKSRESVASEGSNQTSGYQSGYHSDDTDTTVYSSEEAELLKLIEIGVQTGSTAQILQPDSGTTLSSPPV

Compound	IC50 [1]	Kd [3]	IC50 [4]	IC50 [5]	IC50 [2]
O=C(Nc1ccc(Br)cc1)Nc1cccc(Oc2ncnc3[nH]ncc23)c1	> 100 µM	–	–	–	> 10 µM
O=C(Cc1ccc(C(F)(F)F)cc1)Nc1cccc(Oc2ncnc3[nH]ncc23)c1	> 100 µM	–	–	–	> 10 µM
O=C(Nc1ccc(F)cc1)Nc1ccc(Oc2ncnc3[nH]ncc23)cc1	89.4 µM	–	–	–	> 10 µM
O=C(Cc1ccc(Br)cc1)Nc1cccc(Oc2ncnc3n[nH]cc23)c1	> 100 µM	–	–	–	> 10 µM
COc1cccc(NC(=O)Nc2ccc(Oc3ncnc4n[nH]cc34)cc2)c1	82 µM	–	–	–	> 10 µM
O=C(Nc1ccc(Oc2ncnc3n[nH]cc23)cc1)NC1CCCCC1	> 100 µM	–	–	–	> 10 µM
Cc1cccc(NC(=O)Nc2ccc(Nc3ncnc4n[nH]cc34)cc2)c1C	> 100 µM	–	–	–	> 10 µM
O=C(Nc1cccc(Oc2ncnc3[nH]ncc23)c1)c1ccc(Br)cc1	> 100 µM	–	–	–	> 10 µM
O=C(NCC1CCCCC1)Nc1ccc(Oc2ncnc3[nH]ncc23)cc1	> 100 µM	–	–	–	> 10 µM
Cn1ncc2c(Oc3ccc(NC(=O)Nc4ccc(C(F)(F)F)cc4)cc3)ncnc21	> 100 µM	–	–	–	> 10 µM
O=C(Nc1ccc(C(F)(F)F)cc1)Nc1cccc(Oc2ncnc3[nH]ncc23)c1	> 100 µM	–	–	–	> 10 µM
O=C(Nc1ccc(Oc2ncnc3[nH]ncc23)cc1)Nc1ccc(N2CCOCC2)cc1	> 100 µM	–	–	–	> 10 µM
Cc1cccc(NC(=O)Nc2ccc(Oc3ncnc4[nH]ncc34)cc2)c1C	98.8 µM	–	–	–	> 10 µM
COc1cccc(NC(=O)Nc2ccc(Nc3ncnc4[nH]ncc34)cc2)c1	> 100 µM	–	–	–	> 10 µM
O=C(Nc1ccc(Oc2ncnc3n[nH]cc23)cc1)Nc1cccnc1	> 100 µM	–	–	–	> 10 µM
CC(NC(=O)Nc1ccc(Nc2ncnc3[nH]ncc23)cc1)c1ccccc1 (stereo not given)	> 100 µM	–	–	–	> 10 µM
O=C(Nc1cccc(Oc2ncnc3n[nH]cc23)c1)c1ccc(C(F)(F)F)cc1	> 100 µM	–	–	–	> 10 µM
O=C(Nc1ccc(Nc2ncnc3[nH]ncc23)cc1)Nc1ccc(C(F)(F)F)cc1	> 100 µM	–	–	–	> 10 µM
COc1cccc(NC(=O)Nc2ccc(Oc3ncnc4c3cnn4C)cc2)c1	> 100 µM	–	–	–	> 10 µM
O=C(Nc1ccc(Br)cc1)Nc1ccc(Oc2ncnc3[nH]ncc23)cc1	74.7 µM	–	–	–	> 10 µM
O=C(Nc1ccc(Br)cc1)Nc1ccc(Nc2ncnc3n[nH]cc23)cc1	> 100 µM	–	–	–	> 10 µM
CC(NC(=O)Nc1ccc(Oc2ncnc3n[nH]cc23)cc1)c1ccccc1 (stereo not given)	> 98.2 µM	–	–	–	> 10 µM

More lines, in order of falling IC50 [1], values ahead:

IC50 [1]	Kd [3]	IC50 [4]	IC50 [5]	Compound	IC50 [2]
74.7 µM	–	–	–	O=C(Cc1ccc(Br)cc1)Nc1ccc(Oc2ncnc3n[nH]cc23)cc1	> 10 µM
74.7 µM	–	–	–	O=C(Nc1ccc(Oc2ncnc3n[nH]cc23)cc1)c1ccc(Br)cc1	> 10 µM
20.2 µM	–	–	–	O=C(Nc1ccccc1)Nc1ccc(Oc2ncnc3n[nH]cc23)cc1	> 10 µM
17.8 µM	–	–	–	O=C(Nc1ccc(Oc2ncnc3n[nH]cc23)cc1)Nc1cccc(OC(F)(F)F)c1	> 10 µM
16.6 µM	–	–	–	O=C(Nc1ccc(Oc2ncnc3[nH]ncc23)cc1)Nc1cccc(F)c1	> 10 µM
8.46 µM	–	–	–	O=C(Nc1ccc(Oc2ncnc3[nH]ncc23)cc1)Nc1ccc(C(F)(F)F)cc1Cl	> 10 µM
7.73 µM	–	–	–	CC(C)c1cccc(NC(=O)Nc2ccc(Oc3ncnc4n[nH]cc34)cc2)c1	> 10 µM
5.18 µM	–	–	–	O=C(Nc1ccc(Oc2ncnc3n[nH]cc23)cc1)Nc1cc(C(F)(F)F)cc(C(F)(F)F)c1	> 10 µM
2.6 µM	–	–	–	CNC(=O)c1cc(Oc2ccc(NC(=O)Nc3ccc(Cl)c(C(F)(F)F)c3)cc2)ccn1 [SORAFENIB]	4.16 µM
1.2 µM	0.91 µM	0.038 µM	0.032 µM	O=C(Nc1ccc(Oc2ncnc3[nH]ncc23)cc1)Nc1ccc(C(F)(F)F)cc1	> 10 µM
1.05 µM	0.0066 µM	–	–	O=C(Nc1ccc(Oc2ncnc3[nH]ncc23)cc1)Nc1cccc(C(F)(F)F)c1	> 10 µM
